The structures appear in SMILES notation.

The test system of series [1] is Canis familiaris. Put plainly: Toxicity in telemetered beagle dog assessed as increase in diastolic pressure at 25 mg/kg administered via oral gavage measured during 4 hrs of post dosing. The series is classed as organism-based, Canis lupus familiaris. The conditions noted are these: in vivo.
In series [2] the test system is Canis familiaris. The experiment in a line: Toxicity in telemetered beagle dog assessed as emesis at 5 to 50 mg/kg administered via oral gavage measured within 4 hrs of dosing. The series is classed as organism-based, Canis lupus familiaris. Particulars: in vivo.
Series [3] relates to Canis familiaris. Put plainly: Toxicity in telemetered beagle dog assessed as increase in diastolic pressure at 5 mg/kg administered via oral gavage measured during 4 hrs of post dosing. It counts as organism-based, Canis lupus familiaris. Particulars: in vivo.
Series [4] has as its system Canis familiaris. Put plainly: Toxicity in telemetered beagle dog assessed as increase in heart rate at 50 mg/kg administered via oral gavage measured up to 9 hrs of post dosing. It counts as organism-based, Canis lupus familiaris. Particulars: in vivo.
The nature of series [5]: Apparent permeability of the compound at pH 7.4. The series is classed as ADME. Particulars: not told.
Series [6] deals with Canis familiaris. The experiment in a line: Unbound AUC in beagle dog at 3 mg/kg, po qd administered for 1 month. The series is classed as ADME, organism-based, Canis lupus familiaris. Particulars: in vivo. In a few lines:
(§1)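 Beagle dogs were dosed orally once daily in a 14-day exploratory study or 1-month toxicity studies. Steady-state systemic exposure over the 24 h dosing interval is reported as the mean of male and female values combined.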

In series [7] the test system is Canis familiaris. The experiment in a line: In vivo inhibition of DGAT2 in beagle dog assessed as coverage of in vitro IC50 for dog DGAT2 at 3 mg/kg, po qd administered for 1 month. It counts as functional, Canis lupus familiaris. On the set-up: scale not given: the % may be the effect or the level left. A digest of the protocol:
(§2)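 Beagle dogs, once-daily oral dosing for 14 days or 1 month; systemic exposure with sexes combined; coverage is the average % above dog DGAT2 IC50 at steady state over the 24 h dosing interval.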

The nature of series [8]: Apparent intrinsic clearance in dog hepatocytes assessed per million cells. It counts as ADME, cell-based, Canis lupus familiaris, Hepatocyte.
The nature of series [9]: Ratio of Cmax in telemetered beagle dog at 50 mg/kg administered via oral gavage measured over 24 hrs to IC50 for in vitro inhibition of dog DGAT2. Particulars: in vivo. It counts as organism-based, Canis lupus familiaris. A digest of the protocol: (§3)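 Telemetered Beagle dogs given single oral doses (5, 25 and 50 mg kg–1), with systolic and diastolic blood pressure and heart rate monitored after dosing. Cmax is related to the dog DGAT2 enzymatic IC50, which is the geometric mean of at least three replicates.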

Series [10] is described as follows: Ratio of Cmax in telemetered beagle dog at 25 mg/kg administered via oral gavage measured over 24 hrs to IC50 for in vitro inhibition of dog DGAT2. Particulars: in vivo. It counts as organism-based, Canis lupus familiaris. A digest of the protocol:
as §3

Series [11] has as its system Canis familiaris. The experiment in a line: Unbound Cmax in telemetered beagle dog at 50 mg/kg administered via oral gavage measured over 24 hrs. The conditions noted are these: in vivo. The series is classed as ADME, organism-based, Canis lupus familiaris. A digest of the protocol: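 Telemetered Beagle dogs given oral doses, with blood pressure and heart rate monitored after dosing alongside plasma exposure.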

Series [12] is described as follows: Oral bioavailability in beagle dog at 5 mg/kg. It counts as ADME, organism-based, Canis lupus familiaris. The conditions noted are these: in vivo.
The subject of series [13] is Canis familiaris. The experiment in a line: Toxicity in telemetered beagle dog assessed as increase in systolic pressure at 5 mg/kg administered via oral gavage measured during 4 hrs of post dosing. The series is classed as organism-based, Canis lupus familiaris. The conditions noted are these: in vivo.
Series [14] in a line: Ratio of Cmax in beagle dog at 3 mg/kg, po qd administered for 1 month to IC50 for in vitro inhibition of dog DGAT2. The series is classed as organism-based, Canis lupus familiaris. The conditions noted are these: in vivo. In a few lines: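 One-month toxicity study in Beagle dogs with N = 2/sex/dose. Plasma exposure at each dose level was referenced to the dog DGAT2 enzymatic IC50, reported as the geometric mean of at least three replicates.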

A short description of series [15]: Drug metabolism in human liver microsomes assessed as fraction of UGT-mediated glucuronidation preincubated for 5 mins followed by addition of NADPH regenerating system and measured after 2.5 to 60 mins. It counts as ADME. In a few lines: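 Fractions of metabolism attributed to CYP oxidation and UGT glucuronidation were derived from human liver microsomal incubations. For the glucuronidation arm, microsomes were supplemented with the UGT cofactor UDP-glucuronic acid.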
(Liver microsomes are a subcellular fraction often used to study metabolism.)

For series [16], the system named is Canis familiaris. Put plainly: Toxicity in beagle dog assessed as body weight gain at 100 mg/kg, po qd administered starting on day 11 post 150 mg/kg dosing period and continuing for 20 days. The series is classed as organism-based, Canis lupus familiaris. Particulars: in vivo, 480 h.
The test system of series [17] is Rattus norvegicus. The experiment in a line: In vivo inhibition of DGAT2 in Wistar Han IGS rat assessed as coverage of in vitro IC50 for rat DGAT2 at 60 mg/kg, po qd administered for 1 month. The series is classed as functional. Details: scale not given: the % may be the effect or the level left. In a few lines: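 Wistar Han rats, once-daily oral dosing for 14 days (exploratory, 5/sex/dose) or 1 month (10/sex/dose); toxicokinetics in 3–4/sex/dose with sexes combined; coverage is the average % above rat DGAT2 IC50 at steady state over the 24 h dosing interval.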

Series [18] concerns Canis familiaris. The experiment in a line: Toxicity in beagle dog assessed as increase in heart rate at 50 to 150 mg/kg, po qd administered for 1 month. The conditions noted are these: in vivo. It counts as organism-based, Canis lupus familiaris.
The subject of series [19] is Canis familiaris. Put plainly: Toxicity in telemetered beagle dog assessed as increase in heart rate at 75 mg/kg administered via oral gavage measured over 24 hrs. The series is classed as organism-based, Canis lupus familiaris. The conditions noted are these: in vivo.
Series [20] concerns Canis familiaris. Put plainly: Toxicity in beagle dog assessed as decrease in body weight at 150 mg/kg, po qd administered for 10 days. Particulars: in vivo, 240 h. It counts as organism-based, Canis lupus familiaris.
Series [21] relates to Rattus norvegicus. Put plainly: Toxicity in Wistar Han IGS rat assessed as gastric ulcer at 500 mg/kg, po qd administered for 14 days. It counts as organism-based. Particulars: in vivo, 336 h. A digest of the protocol: (§4)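 Wistar Han rats, daily oral dosing for 14 days (5/sex/dose) or 1 month (10/sex/dose); microscopic findings reported as incidence by sex, plus organ weights.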

Series [22] deals with Canis familiaris. The experiment in a line: Toxicity in beagle dog assessed as body weight gain at 150 mg/kg, po qd administered for 10 days. The series is classed as organism-based, Canis lupus familiaris. Particulars: in vivo, 240 h.
In series [23] the test system is Rattus norvegicus. Put plainly: Unbound Cmax in Wistar Han IGS rat at 300 mg/kg, po qd administered for 1 month. The conditions noted are these: in vivo. The series is classed as ADME, organism-based. A digest of the protocol: (§5)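 Wistar Han rats were dosed orally once daily for 14 days (exploratory, 5/sex/dose) or 1 month (toxicity, 10/sex/dose). Toxicokinetic satellite animals (3–4/sex/dose) were used, and steady-state systemic exposure is given as the mean of male and female values combined.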

The test system of series [24] is Canis familiaris. The experiment in a line: Unbound AUC in beagle dog at 75 mg/kg, po qd administered for 14 days. The series is classed as ADME, organism-based, Canis lupus familiaris. The conditions noted are these: in vivo, 336 h. In a few lines:
as §1

In series [25] the test system is Canis familiaris. Put plainly: Unbound AUC in beagle dog at 100 to 150 mg/kg, po qd administered for 1 month. The series is classed as ADME, organism-based, Canis lupus familiaris. Particulars: in vivo. A digest of the protocol:
as §1

In series [26] the test system is Canis familiaris. Put plainly: In vivo inhibition of DGAT2 in beagle dog assessed as coverage of in vitro IC50 for dog DGAT2 at 2 mg/kg, po qd administered for 1 month. On the set-up: scale not given: the % may be the effect or the level left. The series is classed as functional, Canis lupus familiaris. In a few lines:
as §2

Series [27] has as its system Canis familiaris. The experiment in a line: Toxicity in telemetered beagle dog assessed as change in heart rate at 5 mg/kg administered via oral gavage measured over 24 hrs. It counts as organism-based, Canis lupus familiaris. The conditions noted are these: in vivo.
The test system of series [28] is Rattus norvegicus. The experiment in a line: Toxicity in Wistar Han IGS rat assessed as increase in heart weight at 60 to 300 mg/kg, po qd administered for 1 month. It counts as organism-based. Particulars: in vivo. In a few lines: as §4
Series [29] has as its system Canis familiaris. Put plainly: Toxicity in telemetered beagle dog assessed as change in blood pressure at 5 mg/kg administered via oral gavage measured over 24 hrs. The series is classed as organism-based, Canis lupus familiaris. Particulars: in vivo.
For series [30], the system named is Canis familiaris. Put plainly: Toxicity in telemetered beagle dog assessed as emesis at 20 mg/kg, iv administered as single bolus dose over 2 mins. It counts as organism-based, Canis lupus familiaris. Particulars: in vivo.
Series [31] has as its system Canis familiaris. Put plainly: Toxicity in beagle dog assessed as renal tubular degeneration at 300 mg/kg, po qd administered for 14 days. The series is classed as organism-based, Canis lupus familiaris. Particulars: in vivo, 336 h.
In series [32] the test system is Rattus norvegicus. Put plainly: Unbound AUC in Wistar Han IGS rat at 300 mg/kg, po qd administered for 1 month. The series is classed as ADME, organism-based. Particulars: in vivo. In a few lines:
as §5

The test system of series [33] is Canis familiaris. The experiment in a line: Toxicity in telemetered beagle dog assessed as change in left ventricular parameters and activity level at 5 mg/kg administered via oral gavage measured over 24 hrs. The series is classed as organism-based, Canis lupus familiaris. Particulars: in vivo.
Series [34] relates to Canis familiaris. Put plainly: Unbound Cmax in beagle dog […] at 300 mg/kg, po qd administered for 14 days. Particulars: in vivo, 336 h. It counts as ADME, organism-based, Canis lupus familiaris. A digest of the protocol:
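Exploratory 14-day dog toxicity study with daily oral dosing. Toxicokinetic exposure is reported as the mean with male and female systemic values combined.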

Series [35] relates to Rattus norvegicus. The experiment in a line: Unbound Cmax in Wistar Han IGS rat at 30 mg/kg, po qd administered for 1 month. It counts as ADME, organism-based. The conditions noted are these: in vivo. A digest of the protocol: as §5

The Papp is a coefficient for how fast a substance crosses the barrier. One may read the bioavailability as dose-corrected exposure relative to a reference, in per cent. Turning to `C[C@@H](c1nc2ccc(N3CCC[C@@H](C(=O)N4CCCC4)C3)nc2[nH]1)n1cc(Cl)cn1`, the Activity in the series with Canis familiaris [1] was 5 mmHg; in the series with Canis familiaris [2] it was “Toxic”; in the series on Canis familiaris [3] it was 4 to 6 mmHg; with Canis familiaris [4], 15 bpm; with Canis familiaris [7], 65%; in the series with Canis familiaris [13] it was 4 to 6 mmHg. In addition, the Papp in series [5] is 13.1 ×10⁻⁶ cm/s. The compound further came in with a fAUC in the series on Canis familiaris [6] of 797 ng·h/mL. In series [8], the “CLH(app)” value was 8.4 µL/min. Also, the Ratio is on record as 110 in series [9], 52 in [10], 11 in series [14] and 0.39 in series [15]. Moreover, the fCmax in the series with Canis familiaris [11] was determined as 4.7 µM. Besides, in series [12], the bioavailability was found to be 75%.
On to `CS(=O)(=O)O.O=C([C@@H]1CCCN(c2ccc3nc(C4(n5cc(Cl)cn5)CC4)[nH]c3n2)C1)N1CCCC1`, for which the Activity entry was “Non-Toxic” in the series on Canis familiaris [16]; 98% in the series on Rattus norvegicus [17]; “Toxic” with Canis familiaris [18]; 8 to 30 bpm in the series with Canis familiaris [19]; “Toxic” with Canis familiaris [20]; “Toxic” in the series on Rattus norvegicus [21]. Besides, the Activity result is “Toxic” with Canis familiaris [22]; 60% in the series on Canis familiaris [26]; “Non-Toxic” in the series with Canis familiaris [27]; “Toxic” with Rattus norvegicus [28]; “Non-Toxic” in the series with Canis familiaris [29]; “Non-Toxic” in the series with Canis familiaris [30]. For the same compound, the Activity result in the series on Canis familiaris [31] is listed as “Toxic”; in the series on Canis familiaris [33], “Non-Toxic”. The values for the fCmax in the series with Rattus norvegicus [23], with Canis familiaris [34] and in the series with Rattus norvegicus [35] were 13.9 µM, 15.3 µM and 2020 nM, respectively. Moreover, the fAUC in the series with Canis familiaris [24] stood at 24800 ng·h/mL; with Canis familiaris [25] it was 92600 ng·h/mL; in the series with Rattus norvegicus [32] it was 62500 ng·h/mL.

The values are drawn from ChEMBL document CHEMBL4261487, “Small structural changes of the imidazopyridine diacylglycerol acyltransferase 2 (DGAT2) inhibitors produce an improved safety profile” (Medchemcomm, 2017).
